Measurements as given in ChEMBL document CHEMBL4725336, “Anti-cancer potential of (1,2-dihydronaphtho[2,1-b]furan-2-yl)methanone derivatives” (Bioorg Med Chem Lett, 2020).

Experiments:
MDA-MB-468 = assay: Antiproliferative activity against human MDA-MB-468 cells assessed as inhibition of cell proliferation by MTT assay; format: functional; details: read-out: LD50 (the source's name)
In short: (§1)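 MTT proliferation assay; cells exposed to compounds across 0-50 μM; LD50 derived from dose-dependent survival. Triple-negative MDA-MB-468, MDA-MB-231 and 4T1, ER+/PR+ MCF-7, and non-cancerous lung fibroblast WI-38 tested.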

MCF7 = assay: Antiproliferative activity against human MCF7 cells assessed as inhibition of cell proliferation by MTT assay; format: functional; details: read-out: LD50 (the source's name); in short: as §1
[1] = Cytotoxicity against human WI-38 cells assessed as inhibition of cell proliferation by MTT assay; format: cell-based; details: read-out: LD50 (the source's name); in short: as §1
[2] = Selectivity index, ratio of LD50 for human WI-38 cells to LD50 for human MDA-MB-468 cells assessed as inhibition of cell proliferation by MTT assay; format: toxicity; details: WI-38 cells and MDA-MB-468 cells, read-out: Selectivity Index
In short: (§2)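 MTT proliferation assay on cells treated with 0–50 μM. LD50 was derived for each cell line, and the selectivity index was calculated as WI-38 LD50 divided by cancer-cell LD50.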

[3] = Selectivity index, ratio of LD50 for human WI-38 cells to LD50 for human MCF7 cells assessed as inhibition of cell proliferation by MTT assay; format: toxicity; details: WI-38 cells and MCF7 cells, read-out: Selectivity Index; in short: as §2
4T1 = assay: Antiproliferative activity against mouse 4T1 cells assessed as inhibition of cell proliferation by MTT assay; format: functional; details: read-out: LD50 (the source's name); in short: as §1
[4] = Selectivity index, ratio of LD50 for human WI-38 cells to LD50 for mouse 4T1 cells assessed as inhibition of cell proliferation by MTT assay
In short: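 Selectivity index computed as MTT-derived LD50 in non-cancerous WI-38 lung fibroblasts divided by LD50 in the cancer line (cells exposed to 0-50 μM).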

MDA-MB-231 = assay: Antiproliferative activity against human MDA-MB-231 cells assessed as inhibition of cell proliferation by MTT assay; format: functional; details: read-out: LD50 (the source's name); in short: as §1
[5] = Selectivity index, ratio of LD50 for human WI-38 cells to LD50 for human MDA-MB-231 cells assessed as inhibition of cell proliferation by MTT assay; format: toxicity; details: WI-38 cells and MDA-MB-231 cells, read-out: Selectivity Index

SMILES	CC50 (MDA-MB-468)	CC50 (MCF7)	CC50 [1]	selectivity ratio [2]	selectivity ratio [3]	CC50 (4T1)	Selectivity Index [4]	CC50 (MDA-MB-231)	selectivity ratio [5]
Cc1ccc([C@H]2c3c(ccc4ccccc34)O[C@@H]2C(=O)c2ccccc2)cc1	63 µM	71 µM	72 µM	1.14	1.01	–	–	–	–
CC(=O)[C@@H]1Cc2c(ccc3ccccc23)O1	22 µM	26 µM	47 µM	2.13	1.8	–	–	–	–
O=C(c1ccccc1)[C@H]1Oc2ccc3cc(Br)ccc3c2[C@@H]1c1ccccc1	18 µM	19 µM	52 µM	2.89	2.74	24 µM	2.16	22 µM	2.36
O=C(c1ccc(Br)cc1)[C@@H]1Cc2c(ccc3ccccc23)O1	18 µM	21 µM	56 µM	3.11	2.66	25 µM	2.24	23 µM	2.43
O=C(c1ccccc1)[C@H]1Oc2ccc3ccccc3c2[C@@H]1C1CCCCC1	46 µM	42 µM	74 µM	1.6	1.76	–	–	–	–
O=C(c1ccccc1)[C@@H]1Cc2c(ccc3cc(Br)ccc23)O1	32 µM	54 µM	73 µM	2.28	1.35	–	–	–	–
O=C(c1ccco1)[C@@H]1Cc2c(ccc3ccccc23)O1	34 µM	37 µM	51 µM	1.5	1.38	–	–	–	–
O=C(c1ccco1)[C@H]1Oc2ccc3cc(Br)ccc3c2[C@@H]1c1ccccc1	68 µM	72 µM	92 µM	1.35	1.28	–	–	–	–
O=C(c1ccccc1)[C@H]1Oc2ccc3ccccc3c2[C@@H]1c1ccc(O)cc1	81 µM	77 µM	115 µM	1.42	1.49	–	–	–	–
COc1cc([C@H]2c3c(ccc4ccccc34)O[C@@H]2C(=O)c2ccccc2)cc(OC)c1OC	88 µM	86 µM	128 µM	1.45	1.49	–	–	–	–
O=C(c1ccccc1)[C@H]1Oc2ccc3ccccc3c2[C@@H]1c1ccc(Cl)cc1	87 µM	91 µM	96 µM	1.1	1.05	–	–	–	–
CCC[C@H]1c2c(ccc3ccccc23)O[C@@H]1C(=O)c1ccccc1	69 µM	74 µM	79 µM	1.14	1.07	–	–	–	–
COc1cc([C@@H]2c3cc4c(cc3[C@@H](O[C@@H]3O[C@@H]5CO[C@@H](C)O[C@H]5[C@H](O)[C@H]3O)[C@H]3COC(=O)[C@H]23)OCO4)cc(OC)c1O [ETOPOSIDE]	27.9 µM	45.3 µM	29.6 µM	1.06	0.65	–	–	–	–
O=C(c1ccc(F)cc1)[C@@H]1Cc2c(ccc3ccccc23)O1	27 µM	29 µM	54 µM	2	1.86	–	–	–	–
O=C(c1ccccc1)[C@H]1Oc2ccc3ccccc3c2[C@@H]1c1ccc(Br)cc1	63 µM	56 µM	77 µM	1.22	1.37	–	–	–	–
O=C(c1ccccc1)[C@H]1Oc2ccc3ccccc3c2[C@@H]1c1ccccc1	72 µM	68 µM	89 µM	1.24	1.3	–	–	–	–
COc1ccc([C@H]2c3c(ccc4ccccc34)O[C@@H]2C(=O)c2ccccc2)cc1	118 µM	84 µM	83 µM	0.7	0.98	–	–	–	–
N#Cc1ccc([C@H]2c3c(ccc4ccccc34)O[C@@H]2C(=O)c2ccccc2)cc1	53 µM	51 µM	72 µM	1.35	1.41	–	–	–	–
C[C@H]1c2c(ccc3ccccc23)O[C@@H]1C(=O)c1ccccc1	34 µM	38 µM	64 µM	1.88	1.68	–	–	–	–
O=C(c1ccccc1)[C@H]1Oc2ccc3ccccc3c2[C@@H]1c1ccc2ccccc2c1	23 µM	28 µM	59 µM	2.56	2.1	–	–	–	–
N#Cc1ccc(C(=O)[C@H]2Oc3ccc4ccccc4c3[C@@H]2c2ccc3ccccc3c2)cc1	54 µM	57 µM	88 µM	1.63	1.54	–	–	–	–
